Drawing on ChEMBL document CHEMBL2407011, “Novel 2-(2,4-dioxo-1,3-thiazolidin-5-yl)acetamides as antioxidant and/or anti-inflammatory compounds” (Eur J Med Chem, 2013), this text covers EC50, IC50 and Activity for 19 compounds.

Test [1] in a line: Antioxidant activity assessed as superoxide radical scavenging activity after 5 mins by spectrophotometry. The class given is functional. The procedure, abridged:
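Superoxide generated by PMS/NADH reducing NBT, in 16 mM Tris-HCl pH 8.0 with […], 50 µM NBT, 10 µM PMS and compound (5–180 µg/mL). After 5 min at room temperature, formazan read at 560 nm; % scavenging versus control, EC50 from triplicates.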

Test [2] concerns THP-1. In words: Antiinflammatory activity in human THP1 cells assessed as inhibition of PMA-induced IL-1beta secretion preincubated for 1 hr prior PMA-challenge measured after 48 hrs by ELISA. In kind it is functional, cell-based. The method in brief: (§1)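 THP1 cells at 2 x 10^5 cells/mL were pretreated 1 h with 5, 10 and 20 µM compound, then stimulated with 10 ng/mL PMA for 48 h. Supernatant IL-1β or MCP-1 was measured by ELISA at 450 nm (corrected at 570 nm) and quantified from a standard curve. Percent inhibition was taken versus control and IC50 derived, reported as mean ± SD of three independent experiments.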
(In general: In an ELISA, binding on a coated surface is turned into a signal by an enzyme label.)

In test [3] the test system is THP-1. In words: Antiinflammatory activity in human THP1 cells assessed as inhibition of PMA-induced MCP-1 secretion preincubated for 1 hr prior PMA-challenge measured after 48 hrs by ELISA. In kind it is functional, cell-based. The procedure, abridged:
as §1

The nature of test [4]: Hemolysis of human erythrocytes after 30 mins by spectrophotometry. The class given is ADME, cell-based, Erythrocyte. The procedure, abridged: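 Citrated human blood centrifuged (3,000 g, 10 min), erythrocytes washed in PBS pH 7.4 and made up as a 1.25% suspension. Suspension incubated with H2O2 (2.5 mM) and compound (50–300 µg/mL) 30 min at 37 °C, stopped on ice, centrifuged, read at 540 nm. Inhibition = (AH2O2 − Asample)/(AH2O2 − Anormal) × 100.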

Test [5] can be described thus: Antioxidant activity assessed as inhibition of lipid peroxidation activity after 15 mins by MDA assay. In kind it is functional. The method in brief:
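Egg yolk diluted 1:1 in PBS (0.1 M, pH 7.45) served as substrate. Compound (50–300 µg/mL) was added with FeSO4 (25 mM stock) and incubated 15 min at 37 °C. Reaction stopped with 20% TCA plus 0.8% thiobarbituric acid, then heated 15 min at 100 °C. MDA adduct read at 532 nm; % inhibition versus control, EC50 from triplicates.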

Test [6] is described as follows: Antioxidant activity assessed as DPPH scavenging activity after 30 mins by UV-visible spectrophotometry. The class given is functional. The method in brief:
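Methanolic compound solutions (5–180 µg/mL) mixed 1:1 by volume with 0.002% DPPH in methanol, shaken and kept in the dark 30 min. Absorbance read at 517 nm; % scavenging = (Acontrol − Asample)/Acontrol × 100. EC50 is the concentration scavenging 50% of radicals; mean of three experiments.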
For orientation: DPPH is a stable violet radical that fades when it is reduced.

Test [7] has as its system THP-1. In words: Antiinflammatory activity against PMA-stimulated human THP1 cells assessed as IL-1beta levels after 48 hrs by ELISA (reference value: 172 +/- 0.71 pg/ml). In kind it is functional.
Test [8] relates to THP-1. The test is described as follows: Antiinflammatory activity against PMA-stimulated human THP1 cells assessed as MCP-1 levels after 48 hrs by ELISA (reference value: 3521.63 +/- 79.78 pg/ml). In kind it is functional.
Setting [9] is: Homo sapiens, Erythrocyte, 0.5 h, read-out: EC50.

Values after ≈ are worked out from the molar mass of the structure shown.

What is called EC50 is the midpoint of the concentration-response curve. As usually defined, the IC50 is the point on the concentration scale where inhibition reaches its midpoint. As for `O=C(CC1SC(=O)NC1=O)Nc1nc(-c2ccc(F)cc2)cs1` (stereo not given), the EC50 result is “Not Active” in test [1], “Not Active” in test [4] (erythrocyte), “Not Active” in test [5] and 52.69 µg/mL (≈ 150 µM) in test [6]. The half-maximal inhibitory concentration (IC50) was greater than 50 µM in test [2] and 17.6 µM in test [3].
For `O=C(CC1SC(=O)NC1=O)Nc1nc(-c2ccc(Br)cc2)cs1` (stereo not given), the EC50 entry in test [1] is “Not Active”; in test [4] (erythrocyte), “Not Active”; in test [5], “Not Active”; in test [6] it was 49.71 µg/mL (≈ 121 µM). Further, the IC50 in test [2] worked out at 33.1 µM; in test [3], 49.1 µM.
For the compound `O=C(CC1SC(=O)NC1=O)Nc1nc(-c2ccc(I)cc2)cs1` (stereo not given), the values for the IC50 in test [2] and in test [3] were greater than 50 µM and 31.7 µM, respectively. Also, the EC50 entry in test [4] (erythrocyte) and in test [6] was “Not Active” throughout.
On to `O=C(CC1SC(=O)NC1=O)Nc1nc(-c2ccccc2Cl)cs1` (stereo not given), for which the figures for the IC50 in test [2] and in test [3] were 18.2 µM and 26.5 µM, respectively. Also, the concentration for a half-maximal effect (EC50) result in test [6] was “Not Active”.
For `O=C(CC1SC(=O)NC1=O)Nc1nc(-c2cccc(Cl)c2)cs1` (stereo not given), the values for the IC50 in test [2] and in test [3] were 23.4 µM and 34.2 µM, respectively. Moreover, the EC50 entry in test [6] is “Not Active”.
The matching figures for `Cc1ccccc1-c1csc(NC(=O)CC2SC(=O)NC2=O)n1` (stereo not given): 7.66 µM, 18.8 µM and “Not Active”.
For `Cc1cccc(-c2csc(NC(=O)CC3SC(=O)NC3=O)n2)c1` (stereo not given), the values for the concentration for a half-maximal effect (EC50) entry in test [1], in test [4] (erythrocyte) and in test [6] were “Not Active”, “Not Active” and 90.16 µg/mL (≈ 260 µM), respectively. Besides, the 50% inhibitory concentration (IC50) was 11.7 µM in test [2] and 18.9 µM in test [3].
With `O=C(CC1SC(=O)NC1=O)Nc1nc(-c2ccccc2F)cs1` (stereo not given), the EC50 result is “Not Active” in test [1], “Not Active” in test [4] (erythrocyte), “Not Active” in test [5] and 82.5 µg/mL (≈ 235 µM) in test [6]. In addition, the 50% inhibitory concentration (IC50) in test [2] is greater than 50 µM; in test [3] it was 16.7 µM.
For the compound `COc1ccccc1-c1csc(NC(=O)CC2SC(=O)NC2=O)n1` (stereo not given), the concentration for a half-maximal effect (EC50) in test [1] turned out to be 79.94 µg/mL (≈ 220 µM); in test [4] (setting [9]), 96.6 µg/mL (≈ 266 µM); in test [5] it was 131.79 µg/mL (≈ 363 µM); in test [6], 58.68 µg/mL (≈ 161 µM). Moreover, the 50% inhibitory concentration (IC50) in test [2] was 7.23 µM; in test [3], greater than 50 µM.
For `O=C(CC1SC(=O)NC1=O)Nc1nc2ccccc2s1` (stereo not given), the EC50 in test [1] worked out at 101.18 µg/mL (≈ 329 µM); in test [4] (setting [9]), 107 µg/mL (≈ 349 µM); in test [5], 149.7 µg/mL (≈ 487 µM); in test [6], 52.18 µg/mL (≈ 170 µM). For the same compound, the figures for the IC50 in test [2] and in test [3] were greater than 50 µM and 20.8 µM, respectively.
`O=C(CC1SC(=O)NC1=O)Nc1nc2ccc([N+](=O)[O-])cc2s1` (stereo not given): the half-maximal effective concentration (EC50) result in test [1] is “Not Active”; in test [4] (erythrocyte), “Not Active”; in test [5], “Not Active”; in test [6], 39.76 µg/mL (≈ 113 µM). Moreover, the IC50 in test [2] is 6.83 µM; in test [3], 20.3 µM.
`COc1ccc2nc(NC(=O)CC3SC(=O)NC3=O)sc2c1` (stereo not given): the 50% effective concentration (EC50) entry is “Not Active” in test [1], “Not Active” in test [4] (erythrocyte), “Not Active” in test [5] and 51.82 µg/mL (≈ 154 µM) in test [6]. In addition, the IC50 was 7.03 µM in test [2] and 39.6 µM in test [3].
Consider `CCOc1ccc2nc(NC(=O)CC3SC(=O)NC3=O)sc2c1` (stereo not given), for which the 50% effective concentration (EC50) result in test [1] was “Not Active”; in test [4] (erythrocyte) it was “Not Active”; in test [5] it was “Not Active”; in test [6], 62.9 µg/mL (≈ 179 µM). For the same compound, the IC50 in test [2] was greater than 50 µM; in test [3], 63.1 µM.
For `O=C(CC1SC(=O)NC1=O)Nc1nc(-c2ccccc2)cs1` (stereo not given), the values for the 50% inhibitory concentration (IC50) in test [2] and in test [3] were 9.6 µM and 30.4 µM, respectively. Moreover, the EC50 result in test [6] is given as “Not Active”.
Consider `O=C(CC1SC(=O)NC1=O)Nc1nc(-c2ccc(Cl)cc2)cs1` (stereo not given), for which the IC50 in test [2] was 16.3 µM; in test [3], greater than 50 µM. Also, the EC50 entry in test [6] is on record as “Not Active”.
For `O=C1O[C@H]([C@@H](O)CO)C(O)=C1O` [ASCORBIC ACID], the EC50 in test [1] was found to be 21.01 µg/mL (≈ 119 µM); in test [4] (setting [9]), 96.6 µg/mL (≈ 549 µM); in test [5], 139.97 µg/mL (≈ 795 µM); in test [6], 40.28 µg/mL (≈ 229 µM).
As to `O=c1cc(-c2ccc(O)c(O)c2)oc2cc(O)cc(O)c12` [LUTEOLIN], the EC50 in test [1] worked out at 31.01 µg/mL (≈ 108 µM); in test [4] (setting [9]), 107 µg/mL (≈ 375 µM); in test [5], 149.7 µg/mL (≈ 523 µM); in test [6] it was 44.18 µg/mL (≈ 154 µM).
`CCc1ccc(CCOc2ccc(CC3SC(=O)NC3=O)cc2)nc1` (stereo not given) [PIOGLITAZONE]: the values for the Activity in test [7] and in test [8] were 165 pg/mL and 2588.33 pg/mL, respectively. Besides, the results for the IC50 in test [2] and in test [3] were greater than 50 µM and 18.8 µM, respectively.
As to `CN1C(C(=O)Nc2ccccn2)=C(O)c2ccccc2S1(=O)=O` [PIROXICAM], the IC50 in test [2] worked out at 21.3 µM.
